According to ChEMBL document CHEMBL5058577, “EUbOPEN Chemogenomics Library 2 (Multiplex)” (2022):

Test system: Fibroblast
Test: Multiplex assay against human fibroblast
Assay type: toxicity, cell-based
In short: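 At seeding, live cells were stained with Hoechst33342, BioTracker Green Microtubule Cytoskeleton Dye, MitoTracker Red and Annexin V Alexa Fluor 680. After compound addition they were imaged on a CQ1 microscope at 37°C and 5% CO2, and CellPathfinder machine-learning gating sorted them into Hoechst high-intensity objects or normal cells, with normal cells further split into healthy, pyknosed or fragmented nuclei and pyknosed cells into mitotic or apoptotic. Tubulin, mitochondrial-mass and membrane-permeability phenotypes are given as per cents of cells with healthy nuclei.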

[1] = 12 h, 1 µM, compound concentration 1 uM, replicate 1
[2] = 12 h, 1 µM, compound concentration 1 uM, replicate 2
[3] = 12 h, 10 µM, compound concentration 10 uM, replicate 1
[4] = 12 h, 10 µM, compound concentration 10 uM, replicate 2
[5] = 24 h, 1 µM, compound concentration 1 uM, replicate 1
[6] = 24 h, 1 µM, compound concentration 1 uM, replicate 2
[7] = 24 h, 10 µM, compound concentration 10 uM, replicate 1
[8] = 24 h, 10 µM, compound concentration 10 uM, replicate 2
[9] = 48 h, 1 µM, compound concentration 1 uM, replicate 1
[10] = 48 h, 1 µM, compound concentration 1 uM, replicate 2
[11] = 48 h, 10 µM, compound concentration 10 uM, replicate 1
[12] = 48 h, 10 µM, compound concentration 10 uM, replicate 2

C[C@H]1[C@H]2CC[C@H]3[C@@H]4CC=C5C[C@@H](N(C)C)CC[C@]5(C)[C@H]4CC[C@]23CN1C [CONESSINE]
Population Apoptotic (%) [1]: 45%
Population Fragmented Nuclei (%) [1]: 15%
Population Healthy Nuclei (%) [1]: 73%
Population Hoechst High Intensity Objects (%) [1]: 1%
Population Membrane Permeable-Phenotype (%) [1]: 0%
Population Mitochondria Different-Phenotype (%) [1]: 8%
Population Mitotic Cells (%) [1]: 55%
Population Normal (%) [1]: 98%
Population Pyknosed Nuclei (%) [1]: 11%
Population Tubulin-Different-Phenotype (%) [1]: 19%
Total Cell Count [1]: 174
Population Apoptotic (%) [2]: 29%
Population Fragmented Nuclei (%) [2]: 33%
Population Healthy Nuclei (%) [2]: 41%
Population Hoechst High Intensity Objects (%) [2]: 2%
Population Membrane Permeable-Phenotype (%) [2]: 7%
Population Mitochondria Different-Phenotype (%) [2]: 2%
Population Mitotic Cells (%) [2]: 70%
Population Normal (%) [2]: 97%
Population Pyknosed Nuclei (%) [2]: 24%
Population Tubulin-Different-Phenotype (%) [2]: 46%
Total Cell Count [2]: 101
Population Apoptotic (%) [3]: 37%
Population Fragmented Nuclei (%) [3]: 26%
Population Healthy Nuclei (%) [3]: 60%
Population Hoechst High Intensity Objects (%) [3]: 3%
Population Membrane Permeable-Phenotype (%) [3]: 5%
Population Mitochondria Different-Phenotype (%) [3]: 10%
Population Mitotic Cells (%) [3]: 62%
Population Normal (%) [3]: 96%
Population Pyknosed Nuclei (%) [3]: 13%
Population Tubulin-Different-Phenotype (%) [3]: 32%
Total Cell Count [3]: 189
Population Apoptotic (%) [4]: 43%
Population Healthy Nuclei (%) [4]: 45%
Population Membrane Permeable-Phenotype (%) [4]: 8%
Population Mitochondria Different-Phenotype (%) [4]: 4%
Population Mitotic Cells (%) [4]: 56%
Population Pyknosed Nuclei (%) [4]: 28%
Population Tubulin-Different-Phenotype (%) [4]: 58%
Total Cell Count [4]: 110
Population Apoptotic (%) [5]: 43%
Population Fragmented Nuclei (%) [5]: 13%
Population Healthy Nuclei (%) [5]: 73%
Population Hoechst High Intensity Objects (%) [5]: 2%
Population Membrane Permeable-Phenotype (%) [5]: 1%
Population Mitochondria Different-Phenotype (%) [5]: 4%
Population Mitotic Cells (%) [5]: 56%
Population Normal (%) [5]: 97%
Population Pyknosed Nuclei (%) [5]: 13%
Population Tubulin-Different-Phenotype (%) [5]: 22%
Total Cell Count [5]: 175
Population Apoptotic (%) [6]: 40%
Population Fragmented Nuclei (%) [6]: 27%
Population Healthy Nuclei (%) [6]: 48%
Population Hoechst High Intensity Objects (%) [6]: 4%
Population Membrane Permeable-Phenotype (%) [6]: 13%
Population Mitochondria Different-Phenotype (%) [6]: 6%
Population Mitotic Cells (%) [6]: 59%
Population Normal (%) [6]: 95%
Population Pyknosed Nuclei (%) [6]: 24%
Population Tubulin-Different-Phenotype (%) [6]: 61%
Total Cell Count [6]: 95
Population Apoptotic (%) [7]: 64%
Population Fragmented Nuclei (%) [7]: 28%
Population Healthy Nuclei (%) [7]: 61%
Population Hoechst High Intensity Objects (%) [7]: 3%
Population Membrane Permeable-Phenotype (%) [7]: 1%
Population Mitochondria Different-Phenotype (%) [7]: 7%
Population Mitotic Cells (%) [7]: 35%
Population Normal (%) [7]: 96%
Population Pyknosed Nuclei (%) [7]: 9%
Population Tubulin-Different-Phenotype (%) [7]: 27%
Total Cell Count [7]: 190
Population Apoptotic (%) [8]: 36%
Population Healthy Nuclei (%) [8]: 39%
Population Hoechst High Intensity Objects (%) [8]: 2%
Population Membrane Permeable-Phenotype (%) [8]: 7%
Population Mitotic Cells (%) [8]: 63%
Population Normal (%) [8]: 97%
Population Pyknosed Nuclei (%) [8]: 32%
Population Tubulin-Different-Phenotype (%) [8]: 60%
Total Cell Count [8]: 106
Population Apoptotic (%) [9]: 50%
Population Fragmented Nuclei (%) [9]: 17%
Population Healthy Nuclei (%) [9]: 73%
Population Hoechst High Intensity Objects (%) [9]: 5%
Population Membrane Permeable-Phenotype (%) [9]: 0%
Population Mitochondria Different-Phenotype (%) [9]: 3%
Population Mitotic Cells (%) [9]: 50%
Population Normal (%) [9]: 94%
Population Pyknosed Nuclei (%) [9]: 9%
Population Tubulin-Different-Phenotype (%) [9]: 27%
Total Cell Count [9]: 178
Population Apoptotic (%) [10]: 47%
Population Fragmented Nuclei (%) [10]: 37%
Population Healthy Nuclei (%) [10]: 45%
Population Hoechst High Intensity Objects (%) [10]: 0%
Population Membrane Permeable-Phenotype (%) [10]: 17%
Population Mitochondria Different-Phenotype (%) [10]: 8%
Population Mitotic Cells (%) [10]: 52%
Population Normal (%) [10]: 99%
Population Pyknosed Nuclei (%) [10]: 16%
Population Tubulin-Different-Phenotype (%) [10]: 63%
Total Cell Count [10]: 104
Population Apoptotic (%) [11]: 66%
Population Fragmented Nuclei (%) [11]: 26%
Population Healthy Nuclei (%) [11]: 62%
Population Hoechst High Intensity Objects (%) [11]: 6%
Population Membrane Permeable-Phenotype (%) [11]: 0%
Population Mitochondria Different-Phenotype (%) [11]: 4%
Population Mitotic Cells (%) [11]: 33%
Population Normal (%) [11]: 93%
Population Pyknosed Nuclei (%) [11]: 10%
Population Tubulin-Different-Phenotype (%) [11]: 25%
Total Cell Count [11]: 190
Population Apoptotic (%) [12]: 27%
Population Fragmented Nuclei (%) [12]: 29%
Population Healthy Nuclei (%) [12]: 48%
Population Hoechst High Intensity Objects (%) [12]: 2%
Population Membrane Permeable-Phenotype (%) [12]: 8%
Population Mitochondria Different-Phenotype (%) [12]: 6%
Population Mitotic Cells (%) [12]: 72%
Population Normal (%) [12]: 97%
Population Pyknosed Nuclei (%) [12]: 22%
Population Tubulin-Different-Phenotype (%) [12]: 62%
Total Cell Count [12]: 102

CN(C)CCCc1cc(C(=O)Nc2ccc(-c3ccncc3)cc2)ccc1O.Cl.Cl
Population Apoptotic (%) [1]: 31%
Population Fragmented Nuclei (%) [1]: 15%
Population Healthy Nuclei (%) [1]: 65%
Population Hoechst High Intensity Objects (%) [1]: 4%
Population Membrane Permeable-Phenotype (%) [1]: 0%
Population Mitochondria Different-Phenotype (%) [1]: 7%
Population Mitotic Cells (%) [1]: 68%
Population Normal (%) [1]: 95%
Population Pyknosed Nuclei (%) [1]: 18%
Population Tubulin-Different-Phenotype (%) [1]: 22%
Total Cell Count [1]: 122
Population Apoptotic (%) [2]: 44%
Population Fragmented Nuclei (%) [2]: 22%
Population Healthy Nuclei (%) [2]: 52%
Population Hoechst High Intensity Objects (%) [2]: 2%
Population Membrane Permeable-Phenotype (%) [2]: 4%
Population Mitochondria Different-Phenotype (%) [2]: 4%
Population Mitotic Cells (%) [2]: 55%
Population Normal (%) [2]: 97%
Population Pyknosed Nuclei (%) [2]: 24%
Population Tubulin-Different-Phenotype (%) [2]: 40%
Total Cell Count [2]: 120
Population Apoptotic (%) [3]: 68%
Population Fragmented Nuclei (%) [3]: 33%
Population Healthy Nuclei (%) [3]: 58%
Population Hoechst High Intensity Objects (%) [3]: 7%
Population Membrane Permeable-Phenotype (%) [3]: 0%
Population Mitochondria Different-Phenotype (%) [3]: 15%
Population Mitotic Cells (%) [3]: 31%
Population Normal (%) [3]: 92%
Population Pyknosed Nuclei (%) [3]: 7%
Population Tubulin-Different-Phenotype (%) [3]: 43%
Total Cell Count [3]: 305
Population Apoptotic (%) [4]: 48%
Population Fragmented Nuclei (%) [4]: 31%
Population Healthy Nuclei (%) [4]: 51%
Population Hoechst High Intensity Objects (%) [4]: 4%
Population Membrane Permeable-Phenotype (%) [4]: 4%
Population Mitochondria Different-Phenotype (%) [4]: 6%
Population Mitotic Cells (%) [4]: 51%
Population Normal (%) [4]: 95%
Population Pyknosed Nuclei (%) [4]: 17%
Population Tubulin-Different-Phenotype (%) [4]: 45%
Total Cell Count [4]: 236
Population Apoptotic (%) [5]: 30%
Population Fragmented Nuclei (%) [5]: 16%
Population Healthy Nuclei (%) [5]: 66%
Population Hoechst High Intensity Objects (%) [5]: 1%
Population Membrane Permeable-Phenotype (%) [5]: 2%
Population Mitochondria Different-Phenotype (%) [5]: 3%
Population Mitotic Cells (%) [5]: 70%
Population Normal (%) [5]: 98%
Population Pyknosed Nuclei (%) [5]: 17%
Population Tubulin-Different-Phenotype (%) [5]: 25%
Total Cell Count [5]: 119
Population Apoptotic (%) [6]: 37%
Population Fragmented Nuclei (%) [6]: 22%
Population Healthy Nuclei (%) [6]: 50%
Population Hoechst High Intensity Objects (%) [6]: 4%
Population Membrane Permeable-Phenotype (%) [6]: 1%
Population Mitochondria Different-Phenotype (%) [6]: 7%
Population Mitotic Cells (%) [6]: 62%
Population Normal (%) [6]: 95%
Population Pyknosed Nuclei (%) [6]: 27%
Population Tubulin-Different-Phenotype (%) [6]: 45%
Total Cell Count [6]: 111
Population Apoptotic (%) [7]: 47%
Population Fragmented Nuclei (%) [7]: 30%
Population Healthy Nuclei (%) [7]: 63%
Population Hoechst High Intensity Objects (%) [7]: 6%
Population Membrane Permeable-Phenotype (%) [7]: 0%
Population Mitochondria Different-Phenotype (%) [7]: 11%
Population Mitotic Cells (%) [7]: 52%
Population Normal (%) [7]: 93%
Population Pyknosed Nuclei (%) [7]: 5%
Population Tubulin-Different-Phenotype (%) [7]: 40%
Total Cell Count [7]: 339
Population Apoptotic (%) [8]: 42%
Population Fragmented Nuclei (%) [8]: 31%
Population Healthy Nuclei (%) [8]: 53%
Population Hoechst High Intensity Objects (%) [8]: 4%
Population Membrane Permeable-Phenotype (%) [8]: 5%
Population Mitochondria Different-Phenotype (%) [8]: 5%
Population Mitotic Cells (%) [8]: 57%
Population Normal (%) [8]: 95%
Population Pyknosed Nuclei (%) [8]: 14%
Population Tubulin-Different-Phenotype (%) [8]: 42%
Total Cell Count [8]: 242
Population Apoptotic (%) [9]: 62%
Population Fragmented Nuclei (%) [9]: 28%
Population Healthy Nuclei (%) [9]: 59%
Population Hoechst High Intensity Objects (%) [9]: 0%
Population Membrane Permeable-Phenotype (%) [9]: 0%
Population Mitochondria Different-Phenotype (%) [9]: 1%
Population Mitotic Cells (%) [9]: 37%
Population Normal (%) [9]: 99%
Population Pyknosed Nuclei (%) [9]: 12%
Population Tubulin-Different-Phenotype (%) [9]: 29%
Total Cell Count [9]: 126
Population Apoptotic (%) [10]: 50%
Population Fragmented Nuclei (%) [10]: 23%
Population Healthy Nuclei (%) [10]: 54%
Population Hoechst High Intensity Objects (%) [10]: 8%
Population Membrane Permeable-Phenotype (%) [10]: 1%
Population Mitochondria Different-Phenotype (%) [10]: 5%
Population Mitotic Cells (%) [10]: 50%
Population Normal (%) [10]: 91%
Population Pyknosed Nuclei (%) [10]: 21%
Population Tubulin-Different-Phenotype (%) [10]: 46%
Total Cell Count [10]: 111
Population Apoptotic (%) [11]: 56%
Population Fragmented Nuclei (%) [11]: 28%
Population Healthy Nuclei (%) [11]: 60%
Population Hoechst High Intensity Objects (%) [11]: 11%
Population Membrane Permeable-Phenotype (%) [11]: 0%
Population Mitochondria Different-Phenotype (%) [11]: 8%
Population Mitotic Cells (%) [11]: 43%
Population Normal (%) [11]: 88%
Population Pyknosed Nuclei (%) [11]: 11%
Population Tubulin-Different-Phenotype (%) [11]: 48%
Total Cell Count [11]: 321
Population Apoptotic (%) [12]: 51%
Population Fragmented Nuclei (%) [12]: 35%
Population Healthy Nuclei (%) [12]: 53%
Population Hoechst High Intensity Objects (%) [12]: 2%
Population Membrane Permeable-Phenotype (%) [12]: 3%
Population Mitochondria Different-Phenotype (%) [12]: 2%
Population Mitotic Cells (%) [12]: 48%
Population Normal (%) [12]: 97%
Population Pyknosed Nuclei (%) [12]: 10%
Population Tubulin-Different-Phenotype (%) [12]: 39%
Total Cell Count [12]: 261
